Values after ≈ are worked out from the molar mass of the structure shown.
Experiments:
Candida parapsilosis = test: Antimicrobial activity against Candida parapsilosis ATCC 22019 after 24 hrs; details: Lodderomyces parapsilosis, ATCC 22019, 24 h
Candida albicans = test: Antimicrobial activity against Candida albicans ATCC 10231 after 24 hrs; details: ATCC 10231, 24 h
Aspergillus fumigatus = test: Antimicrobial activity against Aspergillus fumigatus SNB-AF1 after 24 hrs; details: SNB-AF1, 24 h
Trichophyton rubrum = test: Antimicrobial activity against Trichophyton rubrum SNB-TR1 after 5 days; type: functional; details: SNB-TR1, 120 h
In short: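 MIC against the dermatophyte T. rubrum, with itraconazole as the reference drug.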

Staphylococcus aureus = test: Antimicrobial activity against Staphylococcus aureus ATCC 29213 after 24 hrs; type: functional; details: ATCC 29213, 24 h
MRC5 = test: Cytotoxicity activity against human MRC5 cells; type: cell-based
In short: (§1)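 IC50 in μM against KB (nasopharyngeal epidermoid carcinoma) and MRC5 (normal fetal lung) cells, with taxotere as the positive control.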

KB = test: Cytotoxicity activity against human KB cells; type: functional, cell-based
In short: as §1

Escherichia coli = test: Antimicrobial activity against Escherichia coli ATCC 25922 after 24 hrs; type: functional
[1] = Cytotoxicity activity against human MDA435 cells; details: MDA-MB-435
[2] = Selectivity index, ratio of IC50 for human MRC5 cells to IC50 for Trichophyton rubrum SNB-TR1
[3] = Selectivity index, ratio of IC50 for human MRC5 cells to IC50 for Staphylococcus aureus ATCC 29213
[4] = Selectivity index, ratio of IC50 for human MRC5 cells to IC50 for Candida albicans ATCC 10231
[5] = Selectivity index, ratio of IC50 for human MRC5 cells to IC50 for Candida parapsilosis ATCC 22019
[6] = Selectivity index, ratio of IC50 for human MRC5 cells to IC50 for Escherichia coli ATCC 25922
[7] = Selectivity index, ratio of IC50 for human MRC5 cells to IC50 for Aspergillus […] SNB-AF1

Row | Compound | MIC (Candida parapsilosis) [µg/mL] | MIC (Candida albicans) [µg/mL] | MIC (Aspergillus fumigatus) [µg/mL] | MIC (Trichophyton rubrum) [µg/mL] | MIC (Staphylococcus aureus) [µg/mL] | IC50 (MRC5) [µM] | IC50 (KB) [µM] | MIC (Escherichia coli; ATCC 25922, 24 h) [µg/mL] | IC50 [1] [µM] | MIC (Escherichia coli) [µg/mL] | Selectivity Index [2] | selectivity ratio [3] | selectivity ratio [4] | selectivity ratio [5] | selectivity ratio [6] | Selectivity Index [7]
1 | OC(Cn1cncn1)(Cn1cncn1)c1ccc(F)cc1F [FLUCONAZOLE] | 4 (≈ 13.1 µM) | 4 (≈ 13.1 µM) |  |  |  |  |  |  |  |  |  |  |  |  |  | 
2 | CCC(C)n1ncn(-c2ccc(N3CCN(c4ccc(OCC5COC(Cn6cncn6)(c6ccc(Cl)cc6Cl)O5)cc4)CC3)cc2)c1=O (configuration not stated) [ITRACONAZOLE] |  |  | 0.5 (≈ 0.709 µM) | 0.03 (≈ 0.0425 µM) |  |  |  |  |  |  |  |  |  |  |  | 
3 | Cc1onc(-c2ccccc2)c1C(=O)N[C@@H]1C(=O)N2[C@@H]1SC(C)(C)[C@@H]2C(=O)O [OXACILLIN] |  |  |  |  | 0.5 (≈ 1.25 µM) |  |  |  |  |  |  |  |  |  |  | 
4 | CC(=O)O[C@@]12CO[C@@H]1C[C@H](O)[C@@]1(C)C(=O)[C@H](O)C3=C(C)[C@@H](OC(=O)[C@H](O)[C@@H](NC(=O)OC(C)(C)C)c4ccccc4)C[C@@](O)([C@@H](OC(=O)c4ccccc4)[C@H]21)C3(C)C [DOCETAXEL] |  |  |  |  |  | 0.0005 | 0.0002 |  |  |  |  |  |  |  |  | 
5 | CC(C)=CCC/C(C)=C/CCC(C)(O)C1Cc2c(O)c(C=O)c(C)c(Cl)c2O1 (configuration not stated) | 128 (≈ 315 µM) | 128 (≈ 315 µM) | > 128 | 128 (≈ 315 µM) | 128 (≈ 315 µM) | 15.1 | 16.5 | 64 (≈ 157 µM) | 16.4 |  |  |  |  |  |  | 
6 | GENTAMICIN |  |  |  |  |  |  |  |  |  | 8 |  |  |  |  |  | 
7 | CC(C)=CCC/C(C)=C/CC/C(C)=C/Cc1c(O)c(Cl)c(C)c(C(=O)O)c1O | 16 (≈ 39.3 µM) | 16 (≈ 39.3 µM) | 64 (≈ 157 µM) | 8 (≈ 19.7 µM) | 4 (≈ 9.83 µM) | 19.7 | 36.6 | 1 (≈ 2.46 µM) | 15.1 |  | 1 | 2 | 0.5 | 0.5 | 8 | 0.1
8 | C/C(=C\Cc1c(O)c(Cl)c(C)c(C(=O)O)c1O)CC/C=C(\C)CCCC(C)(C)O | 16 (≈ 37.7 µM) | 16 (≈ 37.7 µM) | 128 (≈ 301 µM) | 32 (≈ 75.3 µM) | 32 (≈ 75.3 µM) | 62.1 | 47.3 | 8 (≈ 18.8 µM) | 42.4 |  | 0.8 | 0.8 | 1.6 | 1.6 | 3.3 | 0.2
9 | CC(C)=CCCC(C)(O)CCC/C(C)=C/Cc1c(O)c(Cl)c(C)c(C(=O)O)c1O (configuration not stated) | 32 (≈ 75.3 µM) | 32 (≈ 75.3 µM) | 32 (≈ 75.3 µM) | 4 (≈ 9.41 µM) | 32 (≈ 75.3 µM) | 13.7 | 28.4 | 8 (≈ 18.8 µM) | 4.9 |  | 1.5 | 0.2 | 0.2 | 0.2 | 0.7 | 0.2
